PDI inh – inhibitors of human protein disulfide isomerase; PDI insulin aggregation turbidity, A650, 90 min; 0.052% of 350,000 active; inhibition, % at 10 µM; P07237; AID 588391;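 active = mean inhibition across replicates of 30% or more, whatever share of single replicates reach that level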
Target sequence (P07237 whole entry, looked up): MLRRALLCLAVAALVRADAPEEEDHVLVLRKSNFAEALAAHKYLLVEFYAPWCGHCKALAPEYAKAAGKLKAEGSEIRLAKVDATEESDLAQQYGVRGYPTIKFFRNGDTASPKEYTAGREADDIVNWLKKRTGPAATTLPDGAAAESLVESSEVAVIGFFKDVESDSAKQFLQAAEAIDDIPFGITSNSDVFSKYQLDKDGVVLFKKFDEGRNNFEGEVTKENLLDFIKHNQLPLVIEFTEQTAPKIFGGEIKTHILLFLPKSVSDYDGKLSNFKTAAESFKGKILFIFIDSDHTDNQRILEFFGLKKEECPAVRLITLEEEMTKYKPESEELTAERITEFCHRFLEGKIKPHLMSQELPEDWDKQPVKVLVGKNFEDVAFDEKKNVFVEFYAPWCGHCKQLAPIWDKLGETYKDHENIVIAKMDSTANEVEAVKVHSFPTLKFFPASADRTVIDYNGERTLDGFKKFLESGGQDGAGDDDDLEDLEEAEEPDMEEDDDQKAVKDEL
ERp5 block – blocks human ERp5 reductase activity on insulin; Q15084; ERp5 insulin aggregation, absorbance 650 nm, 90 min; inhibition, % at 9.99 µM; 0.05% of 350,000 active; AID 651711;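 active = mean replicate inhibition above about 25%, with every replicate also reaching it, limit read from the data, passing the limit was not always enough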
miR-122 sensor – miR-122 inhibition in Huh7 cells; activation (reporter increase), % at 12.5 µM; AID 602342; 0.3% of 340,000 active; Huh7 miR-122 Renilla luciferase sensor, 48 h; neutral wells = 0, positive control = 100;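 active = mean replicate activation score at least 90 and every replicate individually at or above 90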;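 also: higher luciferase means less miR-122 activity so hits act as miR-122 inhibitors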
PvdQ inh – blocks Pseudomonas aeruginosa PvdQ acylase activity | purified PvdQ acylase, fluorescence plate reader | inhibition, % at 10 µM | 0.063% of 340,000 active; in the data active = inhibition above about 30%, passing the limit was not always enough;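 also: 0% = vehicle neutral wells and 100% = reference inhibitor wells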
PglD DTNB – blocks C. jejuni PglD acetyltransferase activity | purified PglD enzyme, DTNB colorimetric CoA detection | inhibition, % at 12.5 µM | 0.098% of 360,000 active | AID 602405; in the data active = inhibition above about 16%, passing the limit was not always enough
Cneo AK release – causes C. neoformans cell lysis. adenylate kinase release luminescence, 4 h; normalised: neutral wells 0, clomiphene wells 100. 0.2% of 360,000 active. AID 651654. lysis activity, % at 15 µM;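 active = mean lysis activity across replicates of at least 80%, whatever share of replicates individually reach that level; inactive = mean lysis activity below 80%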
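Material – log-phase Cryptococcus neoformans yeast cells · Input – 5 × 10^6 yeast cells/mL · Medium – fresh YPD growth medium · Doses – single compound concentration per well · Timing – static 4 h at 37 °C with compound, 1 h detection · Detection – adenylate kinase release luminescence · Read-out – signal increase indicating cell lysis · Control set – Clomiphene as positive lysis control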
PglD confirm – blocks Campylobacter jejuni PglD acetyltransferase activity; shares compounds with PglD DTNB; Purified C. jejuni PglD, DTNB absorbance 412 nm; inhibition, % at 20 µM; 320 tested, under 10 active; AID 743156;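 active = mean inhibition across replicates of at least 20% with every single replicate also at 20% or more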;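 also: initial rate of CoA release by acetyl transfer from AcCoA to the UDP-4-amino sugar; 0% = median of neutral control wells and 100% = median of positive control wells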
An asterisk follows results filed as active; ? = inconclusive; . = no result given; [ ] = remark or other dose. An excerpt weighted towards active compounds, which were near 0.58% of everything screened.

SMILES | PDI inh | ERp5 block | miR-122 sensor | PvdQ inh | PglD DTNB | Cneo AK release | PglD confirm
O=C(COC(=O)Cn1cnc2ccccc2c1=O)NCc1ccccc1 | -7 | 0 | -3 | -3 | -3 | 0 | .
O=C1CSC(c2cccnc2)N1Cc1cccnc1 (configuration not stated) | 9 | 5 | -5 | -14 | 23* | -1 | 11
CN1C[C@H]2[C@@H](c3ccccc31)[C@H](CO)N2Cc1ccccc1F | . | -1 | 39[16.7 µM] | . | 6 | -5 | .
O=C(CNS(=O)(=O)c1ccc2ccccc2c1)OCc1nnc(-c2ccccc2)o1 | 0 | . | -4 | -12 | 34* | 5 | 0
C[C@@H]1CN([C@@H](C)CO)C(=O)c2cc(NC(=O)C3CC3)ccc2O[C@H]1CN(C)Cc1ccc(Oc2ccccc2)cc1 | . | 0 | 4[16.7 µM] | . | 3 | 2 | .
Cc1ccccc1-c1nc(-c2ccc(NC(=O)c3ccc(Br)o3)cc2)no1 | -13 | . | -6 | -1 | 31* | -7 | 2
CCCc1cc(C(=O)NC2CCCC2)no1 | . | 2 | -5 | -4 | 58* | -3 | 4
CC1Cc2ccccc2N1C(=O)c1ccc(N2CCCC2)c([N+](=O)[O-])c1 (configuration not stated) | 17 | -2 | -1 | 8 | 22* | 2 | 7
COc1ccc(-c2cc(NC(C)=O)c3ncc(-c4ccc(OC)c(OC)c4)n3c2)c(OC)c1 | 6 | -15 | -7 | . | 32* | -1 | 1
c1csc(-c2ccc3nncn3c2)c1 | 21 | 5 | 4 | . | 36* | -1 | 0
OCCN1CCOCCN(CCO)CCOCC1 | -1 | . | -3 | 9 | 21* | 8 | -31
CO[C@H]1CN(C)C(=O)c2cc(NC(=O)C3CCC3)ccc2OC[C@@H](C)N(Cc2ccccn2)C[C@@H]1C | . | -1 | . | . | -1 | -5 | .
CC(C)(C)c1ccc(-c2nnc3sc(-c4ccncc4)nn23)cc1 | 0 | . | 1 | -10 | 24* | -2 | 2
CC(Sc1nnc(N)s1)C(=O)Nc1ccc(N2CCOCC2)cc1 (configuration not stated) | -2 | . | -4 | 12 | 21* | 0 | 0
Cc1cccc2[nH]c(CN(C)Cc3nc(CC4CC4)no3)nc12 | 8 | -2 | . | 8 | 36* | 1 | -3
C[C@H]1CN([C@@H](C)CO)C(=O)Cc2cc(NC(=O)Nc3ccccc3)ccc2O[C@@H]1CN(C)C(=O)Nc1cccc2ccccc12 | . | 2 | -4[16.7 µM] | . | 7 | -1 | .
O=C(c1ccncc1)N1C[C@@H]2[C@H](c3ccccc31)[C@@H](CO)N2C(=O)c1ccccn1 | . | -1 | -14[16.7 µM] | . | 5 | 1 | .
CCCNC(=O)Nc1ccc2c(c1)C(=O)N(C)C[C@@H](OC)[C@H](C)CN(C(=O)CC)[C@@H](C)CO2 | . | . | -2[16.7 µM] | . | -1 | 1 | .
O=C(NC[C@@H]1N[C@@H](CO)[C@H]1c1ccccc1)C1CCCC1 | . | 1 | 50[16.7 µM] | . | 7 | 4 | .
C[C@H](CO)N1C[C@H](C)[C@H](CN(C)S(C)(=O)=O)Oc2ccc(NC(=O)Cc3cn(C)c4ccccc34)cc2CC1=O | . | 0 | 6[16.7 µM] | . | -1 | 0 | .
O=C(NCCc1ccccc1)[C@@H]1[C@@H](CO)[C@@H]2Cn3c(cccc3=O)[C@H]1N2C(=O)C1CC1 | . | 5 | . | . | -3 | -4 | .
CN1C(=O)c2cc(NC(=O)Cc3ccccc3)ccc2OC[C@@H]2O[C@@H](CC(=O)NCc3ccc(Cl)cc3)CC[C@H]21 | . | . | -33[16.7 µM] | . | 5 | -1 | .
COc1cc(C(=O)Nc2nnc(C(F)(F)F)s2)c([N+](=O)[O-])cc1OC | -10 | -4 | -5 | -4 | 43* | 1 | 2
C[C@H]1CN([C@@H](C)CO)C(=O)CCCn2nncc2CO[C@@H]1CN(C)C(=O)Nc1ccc(F)cc1 | . | -1 | -4[16.7 µM] | . | -4 | -2 | .
COc1ccc(NC(=O)CC2SC(=NCC3CCCO3)NC2=O)cc1 (configuration not stated) | 10 | 4 | -2 | -6 | 26* | 2 | -2
SMILES | PDI inh | ERp5 block | miR-122 sensor | PvdQ inh | PglD DTNB | Cneo AK release | PglD confirm
CCNCCNC(=O)c1c(O)c2cccc3c2n(c1=O)CCC3 | -2 | . | -5 | -11 | 22* | 1 | -16
O=C1N=C2SCCN2/C1=C\c1ccc(Cl)cc1 | 13 | . | -2 | 2 | 30* | -4 | -2
Cc1ccc(O)c(NC(=O)CN(C)S(=O)(=O)c2ccc(Cl)cc2)c1 | 0 | -5 | -5 | -1 | 30* | -2 | 5
CCOc1cc(C(=S)N2CCOCC2)ccc1OC(=O)c1ccc(C)cc1 | 1 | 1 | 1 | -6 | 45* | 7 | 2
O=S(=O)(Nc1ccc2cn[nH]c2c1)c1ccc(Cl)cc1 | 0 | . | 7 | -4 | 1 | 3 | .
CC(C)NC(=O)N[C@H]1CC[C@H](CCNC(=O)C2CC2)O[C@H]1CO | . | 4 | . | . | 0 | 6 | .
C[C@@H]1CN([C@@H](C)CO)C(=O)CCCn2nncc2CO[C@@H]1CN(C)Cc1ccncc1 | . | . | 1[16.7 µM] | . | . | . | .
O=C1CSC(c2ccncc2)N1Cc1ccccc1 (configuration not stated) | 1 | 0 | 1 | 3 | . | . | .
COc1cc2oc3ccccc3c2cc1N(CC(=O)N(C)C)S(=O)(=O)c1ccc(C)cc1 | 3 | . | -5 | 0 | 2 | -4 | .
CCOC(=O)c1[nH]c2c(c1C)C(=O)CC(c1ccco1)C2 (configuration not stated) | . | 1 | ? | ? | -2 | 1 | .
CC(O)(C(=O)c1ccccc1)c1ccccc1 (configuration not stated) | . | -4 | 0 | . | -2 | 1 | .
CCOc1cc(C2NC(=O)NC(c3ccccc3)=C2C(C)=O)ccc1OC(C)=O (configuration not stated) | 0 | -2 | -6 | -13 | 23* | 2 | -4
CC(C)c1cccc(-c2csc(C(C)(O)c3ccc(F)c(F)c3)n2)c1 (configuration not stated) | 2 | 5 | -4 | . | 24* | 0 | 3
CCOC(=O)c1[nH]c(C)c(C)c1C | 3 | . | 7 | -4 | 25* | -2 | -1
CCOC(=O)c1ccc(NC(=S)N2CCC(O)CC2)cc1 | 2 | 0 | 2 | -5 | 24* | 3 | 6
CCc1nc2ccc(C(=O)NCCCn3ccnc3)cn2c1N(C)Cc1cccs1 | 0 | 0 | 0 | . | 20* | -2 | -5
CCOC(=O)C1CCN(S(=O)(=O)c2ccc3c(c2)CC(=O)N3C)CC1 | -11 | 4 | 3 | 6 | 41* | -2 | 5
C(CCN1CCOCC1)CN1CCOCC1 | . | 0 | -4 | . | -5 | 0 | .
CCCNC(=O)N[C@H]1CC[C@H](CCNS(=O)(=O)c2cccc(F)c2)O[C@H]1CO | . | 1 | -2[16.7 µM] | . | 6 | 1 | .
